Source: publication PMC6923801 (Journal of medicinal chemistry, 2019)

Tests used:
[1] = test system: 48 common GPCRs, ion channels, and transporters; assay: Radioligand binding panel of 48 common drug targets
Procedure, shortened: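 Binding profiling was done by the NIMH PDSP. Targets were first tested at 10 μM in quadruplicate. pKi values were determined for targets with ≥50% inhibition, from at least three independent assays, each in triplicate.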

[2] = target: human GPR68 (Homo sapiens, UniProt Q15743); assay: GloSensor cAMP assay, proton-mediated Gs-cAMP production at human GPR68; format: cell-based; details: for Log (α): affinity cooperativity; for Log (α) / Log (β): human GPR68, HEK293T, Gs-cAMP; for Log (α) / −Log (KB) / Log (αβ/KB) / Log (β): mean ± SEM; for −Log (KB): allosteric binding affinity from functional assay; for −Log (KB) / Log (αβ/KB) / Δ / fold increased allosteric activity (log(αβ/KB)) compared to 1: human GPR68; for Log (αβ/KB): allosteric index; for Δ: difference of Log(αβ/KB) from that of 1; for Log (β): efficacy cooperativity; for PAM activity at GPR68: inactive analogues
Chain of human GPR68 (Q15743 whole entry): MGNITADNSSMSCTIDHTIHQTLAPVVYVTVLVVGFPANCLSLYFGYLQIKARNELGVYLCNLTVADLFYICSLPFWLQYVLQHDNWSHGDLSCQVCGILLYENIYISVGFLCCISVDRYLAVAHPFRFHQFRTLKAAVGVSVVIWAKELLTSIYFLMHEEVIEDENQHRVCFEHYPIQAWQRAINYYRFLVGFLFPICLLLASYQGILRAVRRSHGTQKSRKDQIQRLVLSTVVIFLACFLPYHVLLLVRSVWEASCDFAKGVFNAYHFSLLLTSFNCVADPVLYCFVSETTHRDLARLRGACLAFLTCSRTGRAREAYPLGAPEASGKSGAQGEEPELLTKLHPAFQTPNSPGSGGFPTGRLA
Procedure, shortened: (§1)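 HEK293T cells were transiently transfected with receptor and GloSensor cAMP plasmids, overnight (16–20 h). Cells were plated on poly-L-Lys in DMEM + 1% dFBS for 6–24 h, then loaded with 3.5 mM luciferin (HBSS, 20 mM TAPS, pH 8.40) for 1 h at 37 °C. Drug was applied in Ca/Mg-free HBSS pH buffers (MES 5.60–6.70, HEPES 6.80–8.20, TAPS 8.30–8.60) with 10 μM Ro 20-1724. Luminescence was read at 20–30 min.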

[3] = test system: human GPCRome (318 GPCRs); assay: PRESTO-Tango GPCRome off-target agonist screen; format: cell-based; details: 1 μM
Procedure, shortened: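 HTLA cells were plated in DMEM + 2% dFBS overnight, then transfected overnight with receptor Tango constructs (15 ng/well) by in-plate PEI. Test compound was added without medium change and left overnight. Bright-Glo luminescence was read after 20 min at room temperature and expressed as fold of basal, using quadruplicate basal and sample wells. Controls were D2 with 100 nM quinpirole and untransfected cells.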

[4] = target: GPR65 (Homo sapiens, UniProt Q8IYL9); assay: GloSensor cAMP assay at GPR65; format: cell-based; details: proton concentration-response with increasing modulator
Chain of GPR65 (Q8IYL9 whole entry): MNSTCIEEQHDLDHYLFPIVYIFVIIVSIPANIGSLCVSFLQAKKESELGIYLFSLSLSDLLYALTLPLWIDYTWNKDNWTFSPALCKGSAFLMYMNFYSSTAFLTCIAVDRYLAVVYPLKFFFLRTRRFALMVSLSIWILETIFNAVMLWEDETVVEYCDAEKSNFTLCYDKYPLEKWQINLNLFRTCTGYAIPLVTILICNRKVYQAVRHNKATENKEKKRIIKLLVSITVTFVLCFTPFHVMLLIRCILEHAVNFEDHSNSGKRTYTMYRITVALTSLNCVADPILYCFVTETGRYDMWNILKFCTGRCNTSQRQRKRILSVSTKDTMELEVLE
Procedure, shortened: as §1

[5] = target: GPR4 (Homo sapiens, UniProt P46093); assay: GloSensor cAMP assay at GPR4; format: cell-based; details: proton concentration-response with increasing modulator
Chain of GPR4 (P46093 whole entry): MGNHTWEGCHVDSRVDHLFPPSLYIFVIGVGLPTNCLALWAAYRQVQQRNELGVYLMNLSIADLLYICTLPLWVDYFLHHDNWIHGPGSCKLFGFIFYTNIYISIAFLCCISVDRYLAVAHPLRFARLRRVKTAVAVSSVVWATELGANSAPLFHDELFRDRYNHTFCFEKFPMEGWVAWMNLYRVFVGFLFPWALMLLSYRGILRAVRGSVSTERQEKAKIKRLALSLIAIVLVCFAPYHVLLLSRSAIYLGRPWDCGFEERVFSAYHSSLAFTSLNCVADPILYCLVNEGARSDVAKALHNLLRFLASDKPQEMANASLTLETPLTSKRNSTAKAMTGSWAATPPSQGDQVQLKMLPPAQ
Procedure, shortened: as §1

[6] = target: A2A receptors (Homo sapiens, UniProt P29274); assay: Functional assay at A2A receptors; format: cell-based
Chain of A2A receptors (P29274 whole entry): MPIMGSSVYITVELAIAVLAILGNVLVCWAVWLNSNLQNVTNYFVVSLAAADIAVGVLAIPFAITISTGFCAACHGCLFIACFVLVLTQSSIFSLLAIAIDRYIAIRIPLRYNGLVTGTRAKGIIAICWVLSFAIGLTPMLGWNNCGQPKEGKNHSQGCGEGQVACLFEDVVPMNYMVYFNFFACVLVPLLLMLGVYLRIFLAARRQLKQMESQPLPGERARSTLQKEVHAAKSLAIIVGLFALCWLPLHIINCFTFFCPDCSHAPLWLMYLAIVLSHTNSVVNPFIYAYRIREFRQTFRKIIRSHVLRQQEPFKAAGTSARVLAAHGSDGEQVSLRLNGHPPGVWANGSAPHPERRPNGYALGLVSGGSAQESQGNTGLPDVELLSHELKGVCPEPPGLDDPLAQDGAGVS

[7] = target: mouse GPR68 (Mus musculus, UniProt Q8BFQ3); assay: GloSensor cAMP assay at mouse GPR68; format: cell-based; details: for Δ: difference of Log(αβ/KB) at mouse GPR68 from the corresponding values at human GPR68
Chain of mouse GPR68 (Q8BFQ3 whole entry): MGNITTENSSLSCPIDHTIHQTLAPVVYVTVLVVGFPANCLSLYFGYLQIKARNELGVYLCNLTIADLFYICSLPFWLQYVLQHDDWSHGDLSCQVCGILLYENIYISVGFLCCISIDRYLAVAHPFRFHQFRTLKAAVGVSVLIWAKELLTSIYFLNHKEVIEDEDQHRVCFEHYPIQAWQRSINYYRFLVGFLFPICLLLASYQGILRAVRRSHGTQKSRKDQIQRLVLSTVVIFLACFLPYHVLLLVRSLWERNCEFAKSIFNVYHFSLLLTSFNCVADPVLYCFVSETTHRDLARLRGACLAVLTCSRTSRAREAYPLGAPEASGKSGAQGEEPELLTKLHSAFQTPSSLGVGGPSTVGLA
Procedure, shortened: as §1

[8] = target: 5-HT2B receptors (Homo sapiens, UniProt P41595); assay: Calcium release functional assay at 5-HT2B receptors; format: cell-based
Chain of 5-HT2B receptors (P41595 whole entry): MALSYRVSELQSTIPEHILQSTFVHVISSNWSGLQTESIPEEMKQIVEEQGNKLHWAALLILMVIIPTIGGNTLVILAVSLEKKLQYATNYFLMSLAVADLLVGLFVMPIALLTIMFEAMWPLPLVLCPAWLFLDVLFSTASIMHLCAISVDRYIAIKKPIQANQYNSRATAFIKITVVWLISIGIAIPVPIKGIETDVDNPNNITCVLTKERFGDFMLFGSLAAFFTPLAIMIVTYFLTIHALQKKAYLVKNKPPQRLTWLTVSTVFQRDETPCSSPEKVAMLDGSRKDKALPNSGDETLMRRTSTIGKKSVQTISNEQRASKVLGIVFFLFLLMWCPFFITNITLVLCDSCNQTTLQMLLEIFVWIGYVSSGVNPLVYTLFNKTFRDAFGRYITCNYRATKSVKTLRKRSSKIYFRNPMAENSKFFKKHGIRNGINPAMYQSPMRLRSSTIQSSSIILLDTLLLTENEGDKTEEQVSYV
Procedure, shortened: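 HEK293 cells stably expressing 5-HT2B were plated in DMEM with 1% dFBS overnight (16–20 h). They were loaded with Fluo-4 Direct dye for 1 h at 37 °C in HBSS with 20 mM HEPES and 2.5 mM probenecid, pH 7.40. Drug dilutions contained 1 mg/mL BSA and 0.1 mg/mL ascorbic acid. Fluorescence was read 1/s for 2 min, with 10 s baseline. Read-out was peak fold of basal within the first minute.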

[9] = target: atypical chemokine receptor 3 (ACKR3) (Homo sapiens, UniProt P25106); assay: Tango arrestin recruitment concentration response, ACKR3; format: cell-based
Chain of atypical chemokine receptor 3 (ACKR3) (P25106 whole entry): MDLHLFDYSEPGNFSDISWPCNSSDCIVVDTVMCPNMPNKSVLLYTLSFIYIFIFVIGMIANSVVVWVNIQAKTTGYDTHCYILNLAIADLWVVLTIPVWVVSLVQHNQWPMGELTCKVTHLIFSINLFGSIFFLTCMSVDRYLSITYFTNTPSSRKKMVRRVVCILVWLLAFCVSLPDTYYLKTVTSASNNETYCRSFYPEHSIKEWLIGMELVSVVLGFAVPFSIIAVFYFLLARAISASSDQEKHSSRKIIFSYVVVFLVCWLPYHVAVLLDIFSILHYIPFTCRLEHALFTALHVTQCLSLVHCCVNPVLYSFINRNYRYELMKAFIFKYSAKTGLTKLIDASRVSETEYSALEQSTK
Procedure, shortened: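 HTLA cells were transfected overnight with receptor DNA in DMEM + 10% FBS, then plated on poly-L-Lys in DMEM + 1% dFBS. Test compound was added 6 h later and incubated overnight (16–20 h). After removal of medium, Bright-Glo reagent was added and luminescence counted.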

CN(C)c1nc(NCc2ccccc2)nc(-c2ccccc2CO)n1 [Compound 7, (2-(4-(Benzylamino)-6-(dimethylamino)-1,3,5-triazin-2-yl)-phenyl)methanol]
binding affinity to common drug targets [1]: minimal binding affinities | Log (α) [2]: Inactive | −Log (KB) [2]: Inactive | Log (αβ/KB) [2]: Inactive | Δ [2]: Inactive | Log (β) [2]: Inactive | PAM activity at GPR68 [2]: do not show PAM activity | off-target agonist activity at human GPCRome [3]: no off-target agonist activity

Nc1nc(NCc2ccccc2)nc(-c2cccc(CO)c2)n1 [Compound 20]
PAM activity at GPR65 [4]: do not show PAM activity | Log (α) [2]: Inactive | −Log (KB) [2]: Inactive | Log (αβ/KB) [2]: Inactive | Δ [2]: Inactive | Log (β) [2]: Inactive | PAM activity at GPR68 [2]: do not show PAM activity | PAM activity at GPR4 [5]: do not show PAM activity

Nc1nc(NCc2ccc(Cl)cc2)nc(-c2ccccc2CO)n1 [Compound 46, (2-(4-Amino-6-((4-chlorobenzyl)amino)-1,3,5-triazin-2-yl)-phenyl)methanol]
EC50 [6]: 1.7 µM | agonist activity at A2A receptors [6]: no agonist activity | PAM activity at GPR65 [4]: no effect or weak activity only at high concentrations | Kb [2]: 6.03 µM | Δ [2]: 0.80 | fold increased allosteric activity (log(αβ/KB)) compared to 1 [2]: 6 fold | Kb [7]: 50.1 µM | Δ [7]: −0.43 | off-target agonist activity at human GPCRome [3]: no agonist activity | PAM activity at GPR4 [5]: no effect or weak activity only at high concentrations

Nc1nc(NCc2ccc(OC3CC3)cc2)nc(-c2ccccc2CO)n1 [Compound 58, (2-(4-Amino-6-((4-cyclopropoxybenzyl)amino)-1,3,5-triazin-2-yl)phenyl)methanol]
Kb [2]: 8.51 µM | Δ [2]: 0.46

Nc1nc(NCc2ccc(Oc3ccccc3)cc2)nc(-c2ccccc2CO)n1 [Compound 59, (2-(4-Amino-6-((4-phenoxybenzyl)amino)-1,3,5-triazin-2-yl)-phenyl)methanol]
Kb [2]: 6.46 µM | Δ [2]: 0.83

Nc1nc(Nc2ccccc2)nc(-c2ccccc2CO)n1 [Compound 60, (2-(4-Amino-6-(phenylamino)-1,3,5-triazin-2-yl)phenyl)-methanol]
Kb [2]: 120 µM | Δ [2]: −0.27

Nc1nc(NCCc2ccccc2)nc(-c2ccccc2CO)n1 [Compound 61]
Kb [2]: 31.6 µM | Δ [2]: 0.31

Nc1nc(NCCCc2ccccc2)nc(-c2ccccc2CO)n1 [Compound 62]
Kb [2]: 6.03 µM | Δ [2]: 0.80

Nc1nc(NCCCCc2ccccc2)nc(-c2ccccc2CO)n1 [Compound 63]
Kb [2]: 3.02 µM | Δ [2]: 1.04 | Kb [7]: 12.3 µM

Nc1nc(NCCc2ccc(Oc3ccccc3)cc2)nc(-c2ccccc2CO)n1 [Compound 64, (2-(4-Amino-6-((4-phenoxyphenethyl)amino)-1,3,5-triazin-2-yl)-phenyl)methanol]
Kb [2]: 10 µM | Δ [2]: 0.59

Nc1nc(NCCCc2ccc(Oc3ccccc3)cc2)nc(-c2ccccc2CO)n1 [Compound 65, (2-(4-Amino-6-((3-(4-phenoxyphenyl)propyl)amino)-1,3,5-triazin-2-yl)phenyl)methanol]
Kb [2]: 21.4 µM | Δ [2]: 0.53

Nc1nc(NCCCCc2ccc(Oc3ccccc3)cc2)nc(-c2ccccc2CO)n1 [Compound 66, (2-(4-Amino-6-((4-(4-phenoxyphenyl)butyl)amino)-1,3,5-triazin-2-yl)phenyl)methanol]
Kb [2]: 15.5 µM | Δ [2]: 0.62

Nc1nc(NCc2ccccc2F)nc(-c2c(F)cccc2CO)n1 [Compound 67, (2-(4-Amino-6-((2-fluorobenzyl)amino)-1,3,5-triazin-2-yl)-3-fluorophenyl)methanol]
Kb [2]: 60.3 µM

Nc1nc(NCc2ccc(F)cc2)nc(-c2c(F)cccc2CO)n1 [Compound 68, (2-(4-Amino-6-((4-fluorobenzyl)amino)-1,3,5-triazin-2-yl)-3-fluorophenyl)methanol]
Kb [2]: 35.5 µM | Δ [2]: 0.24

Cc1cccc(CNc2nc(N)nc(-c3c(F)cccc3CO)n2)c1 [Compound 69, (2-(4-Amino-6-((3-methylbenzyl)amino)-1,3,5-triazin-2-yl)-3-fluorophenyl)methanol]
Kb [2]: 36.3 µM | Δ [2]: 0.11

COc1ccccc1CNc1nc(N)nc(-c2c(F)cccc2CO)n1 [Compound 70, (2-(4-Amino-6-((2-methoxybenzyl)amino)-1,3,5-triazin-2-yl)-3-fluorophenyl)methanol]
Kb [2]: 77.6 µM | Δ [2]: −0.19

Nc1nc(NCCc2ccccc2)nc(-c2c(F)cccc2CO)n1 [Compound 72, (2-(4-Amino-6-(phenethylamino)-1,3,5-triazin-2-yl)-3-fluorophenyl)methanol]
Kb [2]: 9.12 µM | Δ [2]: 0.82

Nc1nc(NCCCc2ccccc2)nc(-c2c(F)cccc2CO)n1 [Compound 73, (2-(4-Amino-6-((3-phenylpropyl)amino)-1,3,5-triazin-2-yl)-3-fluorophenyl)methanol]
Kb [2]: 33.9 µM | Δ [2]: 0.36

Nc1nc(NCCCCc2ccccc2)nc(-c2c(F)cccc2CO)n1 [Compound 74, (2-(4-Amino-6-((4-phenylbutyl)amino)-1,3,5-triazin-2-yl)-3-fluorophenyl)methanol]
Kb [2]: 91.2 µM | Δ [2]: 0.03

Nc1nc(NCCc2ccc(Oc3ccccc3)cc2)nc(-c2c(F)cccc2CO)n1 [Compound 75, (2-(4-Amino-6-((4-phenoxyphenethyl)amino)-1,3,5-triazin-2-yl)-3-fluorophenyl)methanol]
Kb [2]: 8.91 µM | Δ [2]: 0.82

Nc1nc(NCCCc2ccc(Oc3ccccc3)cc2)nc(-c2c(F)cccc2CO)n1 [Compound 76, (2-(4-Amino-6-((3-(4-phenoxyphenyl)propyl)amino)-1,3,5-triazin-2-yl)-3-fluorophenyl)methanol]
Kb [2]: 11.5 µM | Δ [2]: 0.81

Nc1nc(NCCc2ccccc2)nc(-c2cc(Cl)ccc2CO)n1 [Compound 77, (2-(4-Amino-6-(phenethylamino)-1,3,5-triazin-2-yl)-4-chlorophenyl)methanol]
PAM activity at GPR65 [4]: no effect or weak activity only at high concentrations | Kb [2]: 7.24 µM | Δ [2]: 0.95 | fold increased allosteric activity (log(αβ/KB)) compared to 1 [2]: approximately 10 fold | agonist activity at 5-HT2B receptors [8]: no agonist activity | Kb [7]: 19.1 µM | Δ [7]: −0.34 | agonist type at ACKR3 [9]: full agonist activities | off-target agonist activity at human GPCRome [3]: agonist activity at an atypical chemokine receptor 3 (ACKR3) | PAM activity at GPR4 [5]: no effect or weak activity only at high concentrations

Nc1nc(NCCCc2ccccc2)nc(-c2cc(Cl)ccc2CO)n1 [Compound 78, (2-(4-Amino-6-((3-phenylpropyl)amino)-1,3,5-triazin-2-yl)-4-chlorophenyl)methanol]
PAM activity at GPR65 [4]: no effect or weak activity only at high concentrations | Kb [2]: 4.47 µM | Δ [2]: 1.07 | fold increased allosteric activity (log(αβ/KB)) compared to 1 [2]: approximately 10 fold | agonist activity at 5-HT2B receptors [8]: no agonist activity | Kb [7]: 13.8 µM | Δ [7]: −0.40 | agonist type at ACKR3 [9]: full agonist activities | off-target agonist activity at human GPCRome [3]: agonist activity at an atypical chemokine receptor 3 (ACKR3) | PAM activity at GPR4 [5]: no effect or weak activity only at high concentrations

Nc1nc(NCCCCc2ccccc2)nc(-c2cc(Cl)ccc2CO)n1 [Compound 79, (2-(4-Amino-6-((4-phenylbutyl)amino)-1,3,5-triazin-2-yl)-4-chlorophenyl)methanol]
Kb [2]: 10.5 µM | Δ [2]: 0.83

Nc1nc(NCc2ccc(Oc3ccccc3)cc2)nc(-c2cc(Cl)ccc2CO)n1 [Compound 80, (2-(4-Amino-6-((4-phenoxybenzyl)amino)-1,3,5-triazin-2-yl)-4-chlorophenyl)methanol]
Kb [2]: 20 µM | Δ [2]: 0.47

Nc1nc(NCCc2ccc(Oc3ccccc3)cc2)nc(-c2cc(Cl)ccc2CO)n1 [Compound 81, (2-(4-Amino-6-((4-phenoxyphenethyl)amino)-1,3,5-triazin-2-yl)-4-chlorophenyl)methanol]
Kb [2]: 25.7 µM | Δ [2]: 0.56
